Experimental data reported in ChEMBL document CHEMBL2203173 (J Med Chem, 2012).

Legend:
Mus musculus [1] = experiment: Toxicity in BALB/c nu/nu mouse xenografted with human DMS53 cells assessed as cardiac fibrosis at 3 mg/kg, iv administered for 5 days a week measured after 21 days by […]; type: organism-based, Heart, DMS-53; set-up: dose 3 mg/kg, route intravenous; settings: in vivo, 504 h
Outline: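 DMS-53 xenograft nude mice given agents iv by tail vein 5 days/week in 30% propylene glycol/saline for 21 days. At sacrifice, heart sections were stained with Gomori Trichrome to detect fibrosis. Spleen, kidney, liver, heart, lungs and brain were also stained with H&E and Perls' and examined by an independent veterinary pathologist.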

Mus musculus [2] = experiment: Toxicity in BALB/c nu/nu mouse xenografted with human DMS53 cells assessed as change in hematocrit level at 7.5 mg/kg, po administered for 3 times a week measured after 20 days; type: organism-based, DMS-53; set-up: dose 7.5 mg/kg, route oral; settings: in vivo, 480 h
Outline: (§1)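 Nude mice bearing DMS-53 xenografts gavaged 3 times/week for 20 days, vehicle 30% propylene glycol/saline, vehicle controls, n = 6-11 mice/condition. Sacrifice on day 20. Organ weights and hematological indices recorded. Spleen, kidney, liver, heart, lungs and brain examined histologically, hearts stained with Gomori Trichrome for fibrosis.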

Mus musculus [3] = experiment: Toxicity in BALB/c nu/nu mouse xenografted with human DMS53 cells assessed as change in platelet count at 6 mg/kg, iv administered for 5 days a week measured after 21 days; type: organism-based, DMS-53; set-up: dose 6 mg/kg, route intravenous; settings: in vivo, 504 h
Outline: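 Nude mice carrying DMS-53 xenografts (treatment from 100 mm3) received iv tail-vein doses in 30% propylene glycol/saline, 5 days/week for 21 days. Hematological indices (RBC, hemoglobin, hematocrit, reticulocytes, WBC, platelets) were then compared with vehicle controls.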

Mus musculus [4] = experiment: Toxicity in BALB/c nu/nu mouse xenografted with human DMS53 cells assessed as change in heart weight at 7.5 mg/kg, po administered for 3 times a week measured after 20 days; type: organism-based, DMS-53; set-up: dose 7.5 mg/kg, route oral; settings: in vivo, 480 h; outline: as §1
Mus musculus [5] = experiment: Toxicity in BALB/c nu/nu mouse xenografted with human DMS53 cells assessed as change in brain histology at 6 mg/kg, iv administered for 5 days a week measured after 21 days by hematoxylin and eosin staining method; type: organism-based, DMS-53; set-up: dose 6 mg/kg, route intravenous; settings: in vivo, 504 h
Outline: (§2)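 DMS-53 xenografts in nude mice; dosing started at 100 mm3 tumor volume. Agents given iv via tail vein, 5 days/week for 21 days, vehicle 30% propylene glycol/saline, vehicle-treated controls. Mice sacrificed day 21. Body and organ weights and hematological indices recorded. Spleen, kidney, liver, heart, lungs and brain were stained with H&E, Perls' and Gomori Trichrome and read by an independent veterinary pathologist.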

Mus musculus [6] = experiment: Toxicity in BALB/c nu/nu mouse xenografted with human DMS53 cells assessed as body weight change at 7.5 mg/kg, po administered for 3 times a week measured after 20 days; settings: in vivo, 480 h
Mus musculus [7] = experiment: Toxicity in human DMS53 cells xenografted BALB/c nu/nu mouse assessed as change in organ weight at 6 mg/kg, iv administered for 5 days a week measured after 21 days; type: organism-based, DMS-53; set-up: dose 6 mg/kg, route intravenous; settings: in vivo, 504 h
Outline: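 DMS-53 xenograft-bearing nude mice, treatment started at 100 mm3 tumour volume: iv tail-vein dosing in 30% propylene glycol/saline, 5 days/week for 21 days. Organs were weighed at sacrifice and compared with vehicle-control mice.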

Mus musculus [8] = experiment: Toxicity in BALB/c nu/nu mouse xenografted with human DMS53 cells assessed as body weight change at 10 mg/kg, po administered for 3 times a week measured after 20 days; settings: in vivo, 480 h
Mus musculus [9] = experiment: Toxicity in BALB/c nu/nu mouse xenografted with human DMS53 cells assessed as change in hemoglobin level at 3 mg/kg, iv administered for 5 days a week measured after 21 days; type: organism-based, DMS-53; set-up: dose 3 mg/kg, route intravenous; settings: in vivo, 504 h; outline: as §2
Mus musculus [10] = experiment: Toxicity in BALB/c nu/nu mouse xenografted with human DMS53 cells assessed as change in RBC count at 10 mg/kg, po administered for 3 times a week measured after 20 days; type: organism-based, DMS-53; set-up: dose 10 mg/kg, route oral; settings: in vivo, 480 h
Mus musculus [11] = experiment: Toxicity in BALB/c nu/nu mouse xenografted with human DMS53 cells assessed as change in hematopoetic cells in splenic red pulp at 6 mg/kg, iv administered for 5 days a week measured after 21 days by hematoxylin and eosin staining method; type: organism-based, DMS-53; set-up: dose 6 mg/kg, route intravenous; settings: in vivo, 504 h; outline: as §2
Mus musculus [12] = experiment: Toxicity in BALB/c nu/nu mouse xenografted with human DMS53 cells assessed as vacuolation at 6 mg/kg, iv administered for 5 days a week measured after 21 days by hematoxylin and eosin staining method; type: organism-based, DMS-53; set-up: dose 6 mg/kg, route intravenous; settings: in vivo, 504 h
Outline: (§3)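 Nude mice with DMS-53 xenografts dosed by tail-vein iv injection in 30% propylene glycol/saline, starting at 100 mm3 tumour volume, 5 days/week for 21 days. Spleen, kidney, liver, heart, lungs and brain were stained with H&E, Perls' (Fe loading) and Gomori Trichrome (fibrosis) by standard methods, and an independent veterinary pathologist examined them.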

Mus musculus [13] = experiment: Toxicity in BALB/c nu/nu mouse xenografted with human DMS53 cells assessed as change in lungs histology at 6 mg/kg, iv administered for 5 days a week measured after 21 days by hematoxylin and eosin staining method; type: organism-based, DMS-53; set-up: dose 6 mg/kg, route intravenous; settings: in vivo, 504 h; outline: as §2
Mus musculus [14] = experiment: Toxicity in BALB/c nu/nu mouse xenografted with human DMS53 cells assessed as change in body weight at 6 mg/kg, iv administered for 5 days a week measured after 21 days; type: organism-based, DMS-53; set-up: dose 6 mg/kg, route intravenous; settings: in vivo, 504 h; outline: as §2
Mus musculus [15] = experiment: Toxicity in BALB/c nu/nu mouse xenografted with human DMS53 cells assessed as change in RBC count at 20 mg/kg, po administered for 3 times a week measured after 20 days; type: organism-based, DMS-53; set-up: dose 20 mg/kg, route oral; settings: in vivo, 480 h
Mus musculus [16] = experiment: Toxicity in BALB/c nu/nu mouse xenografted with human DMS53 cells assessed as change in spleen weight at 20 mg/kg, po administered for 3 times a week measured after 20 days; type: organism-based, DMS-53; set-up: dose 20 mg/kg, route oral; settings: in vivo, 480 h
Outline: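 DMS-53 xenograft nude mice were gavaged 3 times/week in 30% propylene glycol/saline vehicle for 20 days and then sacrificed. Organ weights and histology of spleen, kidney, liver, heart, lungs and brain were compared with vehicle controls. n = 6-11 mice/condition.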

Mus musculus [17] = experiment: Toxicity in BALB/c nu/nu mouse xenografted with human DMS53 cells assessed as change in heart weight at 20 mg/kg, po administered for 3 times a week measured after 20 days; type: organism-based, DMS-53; set-up: dose 20 mg/kg, route oral; settings: in vivo, 480 h; outline: as §1
Mus musculus [18] = experiment: Toxicity in BALB/c nu/nu mouse xenografted with human DMS53 cells assessed as change in hematocrit level at 20 mg/kg, po administered for 3 times a week measured after 20 days; type: organism-based, DMS-53; set-up: dose 20 mg/kg, route oral; settings: in vivo, 480 h; outline: as §1
Mus musculus [19] = experiment: Toxicity in BALB/c nu/nu mouse xenografted with human DMS53 cells assessed as change in body weight at 4 mg/kg, iv administered for 5 days a week measured after 21 days; type: organism-based, DMS-53; set-up: dose 4 mg/kg, route intravenous; settings: in vivo, 504 h; outline: as §2
Mus musculus [20] = experiment: Toxicity in BALB/c nu/nu mouse xenografted with human DMS53 cells assessed as change in hemoglobin level at 20 mg/kg, po administered for 3 times a week measured after 20 days; type: organism-based, DMS-53; set-up: dose 20 mg/kg, route oral; settings: in vivo, 480 h; outline: as §1
Mus musculus [21] = experiment: Toxicity in BALB/c nu/nu mouse xenografted with human DMS53 cells assessed as hepatocellular necrosis at 4 mg/kg, iv administered for 5 days a week measured after 21 days by hematoxylin and eosin staining method; type: organism-based, DMS-53; set-up: dose 4 mg/kg, route intravenous; settings: in vivo, 504 h; outline: as §3
Mus musculus [22] = experiment: Toxicity in BALB/c nu/nu mouse xenografted with human DMS53 cells assessed as change in lungs histology at 8 mg/kg, iv administered for 5 days a week measured after 21 days by hematoxylin and eosin staining method; type: organism-based, DMS-53; set-up: dose 8 mg/kg, route intravenous; settings: in vivo, 504 h; outline: as §3
Mus musculus [23] = experiment: Toxicity in BALB/c nu/nu mouse xenografted with human DMS53 cells assessed as change in brain histology at 8 mg/kg, iv administered for 5 days a week measured after 21 days by hematoxylin and eosin staining method; type: organism-based, DMS-53; set-up: dose 8 mg/kg, route intravenous; settings: in vivo, 504 h; outline: as §2

SMILES: CCN(C)C(=S)NN=C(c1ccccn1)c1ccccn1.Cl
- Activity (Mus musculus [1]): Non-toxic
- Activity (Mus musculus [2]): Toxic
- Activity (Mus musculus [3]): Non-toxic
- Activity (Mus musculus [4]): Non-toxic
- Activity (Mus musculus [5]): Non-toxic
- Activity (Mus musculus [6]): Non-toxic
- Activity (Mus musculus [7]): Toxic
- Activity (Mus musculus [8]): Non-toxic
- Activity (Mus musculus [9]): Non-toxic
- Activity (Mus musculus [10]): Toxic
- Activity (Mus musculus [11]): Non-toxic
- Activity (Mus musculus [12]): Toxic
- Activity (Mus musculus [13]): Non-toxic
- Activity (Mus musculus [14]): Non-toxic

SMILES: CN(C(=S)NN=C(c1ccccn1)c1ccccn1)C1CCCCC1.Cl
- Activity (Mus musculus [15]): Non-toxic
- Activity (Mus musculus [16]): Non-toxic
- Activity (Mus musculus [17]): Non-toxic
- Activity (Mus musculus [18]): Non-toxic
- Activity (Mus musculus [19]): Non-toxic
- Activity (Mus musculus [20]): Non-toxic
- Activity (Mus musculus [21]): Non-toxic
- Activity (Mus musculus [22]): Non-toxic
- Activity (Mus musculus [23]): Non-toxic
